≈ marks a conversion by molar mass, not a printed value. Calls of active or inactive are those of the source. No cut-off for these calls is given here.
Columns and labels:
Format in all cases: functional
Klebsiella aerogenes [1] = test: Antibacterial activity against Klebsiella aerogenes assessed as diameter of growth inhibition zone at 2 mg/ml at 37 degC after 24 hrs by agar well diffusion method; settings: for zone of inhibition at 2000 µg/mL: read-out: DIZ
Bacillus subtilis [2] = test: Antibacterial activity against Bacillus subtilis assessed as growth inhibition at 37 degC after overnight incubation by agar well diffusion method
Proteus mirabilis [3] = test: Antibacterial activity against Proteus mirabilis assessed as growth inhibition at 37 degC after overnight incubation by agar well diffusion method
Pseudomonas aeruginosa [4] = test: Antibacterial activity against Pseudomonas aeruginosa assessed as growth inhibition at 37 degC after overnight incubation by agar well diffusion method
Escherichia coli [5] = test: Antibacterial activity against Escherichia coli assessed as diameter of growth inhibition zone at 2 mg/ml at 37 degC after 24 hrs by agar well diffusion method; settings: for zone of inhibition at 2000 µg/mL: read-out: DIZ
Staphylococcus aureus [6] = test: Antibacterial activity against Staphylococcus aureus assessed as diameter of growth inhibition zone at 2 mg/ml at 37 degC after 24 hrs by agar well diffusion method; settings: read-out: DIZ
[7] = tested on: Staphylococcus epidermidis; test: Antibacterial activity against Staphylococcus epidermidis assessed as growth inhibition at 37 degC after overnight incubation by agar well diffusion method
Bacillus subtilis [8] = test: Antibacterial activity against Bacillus subtilis assessed as diameter of growth inhibition zone at 2 mg/ml at 37 degC after 24 hrs by agar well diffusion method; settings: for zone of inhibition at 2000 µg/mL: read-out: DIZ
[9] = tested on: Staphylococcus epidermidis; test: Antibacterial activity against Staphylococcus epidermidis assessed as diameter of growth inhibition zone at 2 mg/ml at 37 degC after 24 hrs by agar well diffusion method; settings: read-out: DIZ
Klebsiella aerogenes [10] = test: Antibacterial activity against Klebsiella aerogenes assessed as growth inhibition at 37 degC after overnight incubation by agar well diffusion method
Proteus mirabilis [11] = test: Antibacterial activity against Proteus mirabilis assessed as diameter of growth inhibition zone at 2 mg/ml at 37 degC after 24 hrs by agar well diffusion method; settings: for zone of inhibition at 2000 µg/mL: read-out: DIZ
Pseudomonas aeruginosa [12] = test: Antibacterial activity against Pseudomonas aeruginosa assessed as diameter of growth inhibition zone at 2 mg/ml at 37 degC after 24 hrs by agar well diffusion method; settings: for zone of inhibition at 2000 µg/mL: read-out: DIZ
Staphylococcus aureus [13] = test: Antibacterial activity against Staphylococcus aureus assessed as growth inhibition at 37 degC after overnight incubation by agar well diffusion method
Rattus norvegicus [14] = test: Antiinflammatory activity in Wistar albino rat assessed as inhibition of carrageenan-induced paw edema at 50 mg/kg, po administered 30 mins prior to carrageenan challenge measured after 3 hrs by plethysmometer analysis
Summary of the method: (§1)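 Male Wistar albino rats, 200-250 g, five per group, fasted from 12 h before and during the test. Compounds were given orally at 50 mg/kg 30 min before sub-plantar injection of 0.1 ml 1% carrageenan in 0.9% saline into the left hind paw. Tween 80 vehicle controls. Paw volume was read by plethysmometer up to the tibiotarsal mark at 0-4 h. Results are mean ± SEM and % inhibition, ANOVA and Dunnett's test.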

Rattus norvegicus [15] = test: Antiinflammatory activity in Wistar albino rat assessed as inhibition of carrageenan-induced paw edema at 50 mg/kg, po administered 30 mins prior to carrageenan challenge measured after 4 hrs by plethysmometer analysis; summary of the method: as §1
Rattus norvegicus [16] = test: Antiinflammatory activity in Wistar albino rat assessed as inhibition of carrageenan-induced paw edema at 50 mg/kg, po administered 30 mins prior to carrageenan challenge measured after 1 hr by plethysmometer analysis; summary of the method: as §1
Rattus norvegicus [17] = test: Antiinflammatory activity in Wistar albino rat assessed as inhibition of carrageenan-induced paw edema at 50 mg/kg, po administered 30 mins prior to carrageenan challenge measured after 2 hrs by plethysmometer analysis; summary of the method: as §1
Escherichia coli [18] = test: Antibacterial activity against Escherichia coli assessed as growth inhibition at 37 degC after overnight incubation by agar well diffusion method
Rattus norvegicus [19] = test: Antiinflammatory activity in Wistar albino rat assessed as inhibition of carrageenan-induced paw edema at 10 mg/kg, po administered 30 mins prior to carrageenan challenge measured after 4 hrs by plethysmometer analysis
Rattus norvegicus [20] = test: Antiinflammatory activity in Wistar albino rat assessed as inhibition of carrageenan-induced paw edema at 10 mg/kg, po administered 30 mins prior to carrageenan challenge measured after 1 hr by plethysmometer analysis
Rattus norvegicus [21] = test: Antiinflammatory activity in Wistar albino rat assessed as inhibition of carrageenan-induced paw edema at 10 mg/kg, po administered 30 mins prior to carrageenan challenge measured after 2 hrs by plethysmometer analysis
Rattus norvegicus [22] = test: Antiinflammatory activity in Wistar albino rat assessed as inhibition of carrageenan-induced paw edema at 10 mg/kg, po administered 30 mins prior to carrageenan challenge measured after 3 hrs by plethysmometer analysis

SMILES	zone of inhibition at 2000 µg/mL (Klebsiella aerogenes [1]) [mm]	MIC (Bacillus subtilis [2]) [µg/mL]	MIC (Proteus mirabilis [3]) [µg/mL]	MIC (Pseudomonas aeruginosa [4]) [µg/mL]	zone of inhibition at 2000 µg/mL (Staphylococcus aureus [6]) [mm]	MIC [7] [µg/mL]	zone of inhibition at 2000 µg/mL (Bacillus subtilis [8]) [mm]	zone of inhibition at 2000 µg/mL [9] [mm]	MIC (Klebsiella aerogenes [10]) [µg/mL]	zone of inhibition at 2000 µg/mL (Proteus mirabilis [11]) [mm]	zone of inhibition at 2000 µg/mL (Pseudomonas aeruginosa [12]) [mm]	MIC (Staphylococcus aureus [13]) [µg/mL]	inhibition in vivo at 50 mg/kg (Rattus norvegicus [14]) [%]	inhibition in vivo at 50 mg/kg (Rattus norvegicus [15]) [%]	inhibition in vivo at 50 mg/kg (Rattus norvegicus [16]) [%]	inhibition in vivo at 50 mg/kg (Rattus norvegicus [17]) [%]	diameter of the inhibition zone (DIZ) (Proteus mirabilis [11])	diameter of the inhibition zone (DIZ) (Pseudomonas aeruginosa [12])	zone of inhibition at 2000 µg/mL (Escherichia coli [5]) [mm]	MIC (Escherichia coli [18]) [µg/mL]	other results
O=c1oc2ccc(Br)cc2cc1-c1csc(N2N=C(c3ccc(Cl)cc3)C[C@@]2(O)C(F)(F)F)n1	13	512 (≈ 897 µM)	16 (≈ 28 µM)	128 (≈ 224 µM)	2	512 (≈ 897 µM)	10.3	12.5	8 (≈ 14 µM)	15.1	8.1	128 (≈ 224 µM)	–	–	–	–	–	–	–	–	diameter of the inhibition zone (DIZ) (Escherichia coli [5]): inactive
O=c1oc2ccccc2cc1-c1csc(N2N=C(C(F)(F)F)C[C@@]2(O)C(F)(F)F)n1	–	–	–	–	–	–	–	–	–	–	–	–	64.8	37.9	83.1	79.2	–	–	–	–	–
O=c1oc2ccc(Cl)cc2cc1-c1csc(N2N=C(c3ccc(F)cc3)C[C@@]2(O)C(F)(F)F)n1	–	–	–	–	4.93	64 (≈ 126 µM)	–	14	–	–	–	32 (≈ 62.8 µM)	–	–	–	–	inactive	inactive	–	–	diameter of the inhibition zone (DIZ) (Klebsiella aerogenes [1]): inactive; diameter of the inhibition zone (DIZ) (Escherichia coli [5]): inactive; diameter of the inhibition zone (DIZ) (Bacillus subtilis [8]): inactive
O=c1oc2ccc(Br)cc2cc1-c1csc(N2N=C(c3ccc(Br)cc3)C[C@@]2(O)C(F)(F)F)n1	10.5	–	–	–	2.03	512 (≈ 832 µM)	–	13.1	512 (≈ 832 µM)	–	–	128 (≈ 208 µM)	–	–	–	–	inactive	inactive	10	256 (≈ 416 µM)	diameter of the inhibition zone (DIZ) (Bacillus subtilis [8]): inactive
O=c1oc2ccccc2cc1-c1csc(N2N=C(c3ccc(Cl)cc3)C[C@@]2(O)C(F)(F)F)n1	10.1	512 (≈ 1040 µM)	4 (≈ 8.13 µM)	32 (≈ 65.1 µM)	4.5	64 (≈ 130 µM)	15.7	15.1	8 (≈ 16.3 µM)	15.2	8.1	16 (≈ 32.5 µM)	48	55.4	77.5	82.5	–	–	13.1	2 (≈ 4.07 µM)	–
O=c1oc2ccc(Br)cc2cc1-c1csc(N2N=C(C(F)(F)F)C[C@@]2(O)C(F)(F)F)n1	11	8 (≈ 15.1 µM)	16 (≈ 30.3 µM)	128 (≈ 242 µM)	3.13	16 (≈ 30.3 µM)	25	20.1	512 (≈ 969 µM)	17.2	9.13	64 (≈ 121 µM)	–	–	–	–	–	–	11.9	128 (≈ 242 µM)	–
O=c1oc2ccc(Cl)cc2cc1-c1csc(N2N=C(C(F)(F)F)C[C@@]2(O)C(F)(F)F)n1	–	–	–	–	–	–	–	–	–	–	–	–	54.5	41.1	85.9	63.3	–	–	–	–	–
O=c1oc2ccccc2cc1-c1csc(N2N=C(c3ccc(Br)cc3)C[C@@]2(O)C(F)(F)F)n1	–	–	–	–	–	–	–	–	–	–	–	–	35.5	25.2	76.1	70.8	–	–	–	–	–
C=CC1=C(C(=O)O)N2C(=O)[C@@H](NC(=O)/C(=N\OCC(=O)O)c3csc(N)n3)[C@H]2SC1 [CEFIXIME]	15	2 (≈ 4.41 µM)	2 (≈ 4.41 µM)	2 (≈ 4.41 µM)	3.9	2 (≈ 4.41 µM)	26	22	2 (≈ 4.41 µM)	20	10	2 (≈ 4.41 µM)	–	–	–	–	–	–	14.1	2 (≈ 4.41 µM)	–
O=c1oc2ccc(Cl)cc2cc1-c1csc(N2N=C(c3ccc(Cl)cc3)C[C@@]2(O)C(F)(F)F)n1	–	–	–	–	4.13	512 (≈ 973 µM)	–	11.2	–	–	–	64 (≈ 122 µM)	42.1	31.5	73.2	62.5	inactive	inactive	–	–	diameter of the inhibition zone (DIZ) (Klebsiella aerogenes [1]): inactive; diameter of the inhibition zone (DIZ) (Escherichia coli [5]): inactive; diameter of the inhibition zone (DIZ) (Bacillus subtilis [8]): inactive
O=c1oc2ccc(Cl)cc2cc1-c1csc(N2N=C(c3ccc(Br)cc3)C[C@@]2(O)C(F)(F)F)n1	–	–	–	–	2.07	512 (≈ 897 µM)	–	11.2	–	–	–	64 (≈ 112 µM)	–	–	–	–	inactive	inactive	–	–	diameter of the inhibition zone (DIZ) (Klebsiella aerogenes [1]): inactive; diameter of the inhibition zone (DIZ) (Escherichia coli [5]): inactive; diameter of the inhibition zone (DIZ) (Bacillus subtilis [8]): inactive
COc1ccc2c(c1)c(CC(=O)O)c(C)n2C(=O)c1ccc(Cl)cc1 [INDOMETHACIN]	–	–	–	–	–	–	–	–	–	–	–	–	–	–	–	–	–	–	–	–	inhibition in vivo at 10 mg/kg (Rattus norvegicus [19]): 86.5%; inhibition in vivo at 10 mg/kg (Rattus norvegicus [20]): 94.4%; inhibition in vivo at 10 mg/kg (Rattus norvegicus [21]): 84.2%; inhibition in vivo at 10 mg/kg (Rattus norvegicus [22]): 80.9%
O=c1oc2ccccc2cc1-c1csc(N2N=C(c3ccc(F)cc3)C[C@@]2(O)C(F)(F)F)n1	12.1	512 (≈ 1080 µM)	4 (≈ 8.41 µM)	32 (≈ 67.3 µM)	3.96	64 (≈ 135 µM)	12	14	8 (≈ 16.8 µM)	17	7.87	32 (≈ 67.3 µM)	22.3	18	74.7	56.7	–	–	13	2 (≈ 4.21 µM)	–
O=c1oc2ccc(Br)cc2cc1-c1csc(N2N=C(c3ccc(F)cc3)C[C@@]2(O)C(F)(F)F)n1	11	512 (≈ 924 µM)	–	–	1.87	64 (≈ 115 µM)	12.4	14	256 (≈ 462 µM)	–	–	128 (≈ 231 µM)	–	–	–	–	inactive	inactive	11	512 (≈ 924 µM)	–

Source: ChEMBL document CHEMBL2331091, “Synthesis and pharmacological evaluation of some novel 2-(5-hydroxy-5-trifluoromethyl-4,5-dihydropyrazol-1-yl)-4-(coumarin-3-yl)thiazoles” (2013)
